# Measurements reported in ChEMBL document CHEMBL3393048, “Discovery of potent cytotoxic ortho-aryl chalcones as new scaffold targeting tubulin and mitosis with affinity-based fluorescence” (J Med Chem, 2014).
# Key:
# A549 [1] = test: Induction of apoptosis in human A549 cells assessed as viable cells at 1 uM after 48 hrs by Annexin V-FITC/propidium iodide staining-based flow cytometry (reference value: 99.37%); type: functional; conditions: A549, 48 h, read-out: Activity
# A549 [2] = test: Induction of apoptosis in human A549 cells assessed as viable cells at 0.75 uM after 48 hrs by Annexin V-FITC/propidium iodide staining-based flow cytometry (reference value: 99.37%); type: functional; conditions: A549, 48 h, read-out: Activity
# A549 [3] = test: Induction of apoptosis in human A549 cells assessed as necrotic cells at 1 uM after 48 hrs by Annexin V-FITC/propidium iodide staining-based flow cytometry (reference value: 0.06%); type: functional
# [4] = Antiproliferative activity against human CNE2 cells after 48 hrs by SRB method; type: functional, cell-based; conditions: CNE-2, 48 h
# Summary of the method: (§1)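 SRB assay. Cells in DMEM high glucose with 10% FBS were seeded at 5000/well and grown 24 h; a day-0 plate was fixed at that point. Compounds were added in triplicate for 48 h. IC50 came from nonlinear regression of dose–response curves from at least two independent experiments.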
# SW480 = test: Antiproliferative activity against human SW480 cells after 48 hrs by SRB method; type: functional, cell-based; conditions: SW480, 48 h; summary of the method: as §1
# MCF7 [5] = test: Antiproliferative activity against human MCF7 cells after 48 hrs by SRB method; type: functional, cell-based; conditions: MCF7, 48 h; summary of the method: as §1
# [6] = Antiproliferative activity against vincristine-resistant human HCT8 cells after 48 hrs by SRB method; type: functional, cell-based; conditions: HCT-8, 48 h
# Summary of the method: as §1, with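 “h. Cells were fixed with TCA at 4 °C for 1 h, stained with 0.4% SRB, and the dye was solubilized in 10 mM Tris pH 10.4. OD was read at 515 nm with day-0 OD subtracted.” for “h.”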
# MCF7 [7] = test: Drug resistance index, ratio of IC50 for doxorubicin-resistant human MCF7 cells to IC50 for human MCF7 cells; type: functional
# Summary of the method: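 Drug resistance index = IC50 in the resistant line / IC50 in its parental line. […] Pairs: A549/CDDP vs A549, MCF-7/DOX vs MCF-7, A2780/TAX vs A2780, HCT-8/VCT vs HCT-8.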
# A549 [8] = test: Induction of apoptosis in human A549 cells assessed as early apoptotic cells at 0.25 uM after 48 hrs by Annexin V-FITC/propidium iodide staining-based flow cytometry (reference value: 0.47%); type: functional
# Tubulin (Homo sapiens) = Tubulin (Homo sapiens) (UniProt P68371+Q9H4B7+P0DPH7+P68366+Q13509+Q71U36+P04350+Q3ZCM7+P07437+P68363+Q9BQE3+Q6PEY2+Q13885+Q9BVA1+Q9BUF5); test: Binding affinity to tubulin (unknown origin) after 30 mins by fluorescence assay; type: protein-complex assay
# Summary of the method: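 Intrinsic fluorescence on tubulin binding. Compounds were mixed with tubulin (4 μM or 8 μM) in general tubulin buffer and incubated 30 min. Readings were excitation 430/emission 510 nm or excitation 365/emission 465 nm, with kinetic reads from mixing. ΔF = stable emission minus tubulin-only fluorescence. Optimal wavelengths were set by wavelength scanning.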
# A549 [9] = test: Induction of apoptosis in human A549 cells assessed as necrotic cells at 0.25 uM after 48 hrs by Annexin V-FITC/propidium iodide staining-based flow cytometry (reference value: 0.06%); type: functional
# A549 [10] = test: Induction of apoptosis in human A549 cells assessed as late apoptotic cells at 0.5 uM after 48 hrs by Annexin V-FITC/propidium iodide staining-based flow cytometry (reference value: 0.10%); type: functional
# A549 [11] = test: Induction of apoptosis in human A549 cells assessed as necrotic cells at 0.5 uM after 48 hrs by Annexin V-FITC/propidium iodide staining-based flow cytometry (reference value: 0.06%); type: functional
# A549 [12] = test: Induction of apoptosis in human A549 cells assessed as viable cells at 0.5 uM after 48 hrs by Annexin V-FITC/propidium iodide staining-based flow cytometry (reference value: 99.37%); type: functional; conditions: A549, 48 h, read-out: Activity
structure (smiles),measurement,setting,value
CN(C)c1ccc(/C=C/C(=O)c2ccccc2-c2ccc(F)cc2)cc1,viability at 1 µM,A549 [1],8.21%
same,viability at 0.75 µM,A549 [2],8.57%
same,Activity,A549 [3],7.91%
same,IC50,[4],30 nM
same,IC50,SW480,41 nM
same,IC50,MCF7 [5],230 nM
same,IC50,[6],96 nM
same,Ratio IC50,MCF7 [7],0.68
same,Activity,A549 [8],34.67%
same,Activity,Tubulin (Homo sapiens),Dose-dependent effect
same,Activity,A549 [9],4.95%
same,Activity,A549 [10],41.85%
same,Activity,A549 [11],11.95%
same,viability at 0.5 µM,A549 [12],12.3%
